Measured values as given in ChEMBL document CHEMBL4433213, “Investigation on 2',3'-O-Substituted ATP Derivatives and Analogs as Novel P2X3 Receptor Antagonists” (ACS Med Chem Lett, 2019).

Tests used:
P2X purinoceptor 1 = biological target: T1, P2X purinoceptor 1 (Homo sapiens, UniProt P51575); test: Antagonist activity at human P2X1R transfected in human 1321N1 cells assessed as inhibition of ATP-induced calcium influx; type: cell-based
T1 sequence (P51575 whole entry): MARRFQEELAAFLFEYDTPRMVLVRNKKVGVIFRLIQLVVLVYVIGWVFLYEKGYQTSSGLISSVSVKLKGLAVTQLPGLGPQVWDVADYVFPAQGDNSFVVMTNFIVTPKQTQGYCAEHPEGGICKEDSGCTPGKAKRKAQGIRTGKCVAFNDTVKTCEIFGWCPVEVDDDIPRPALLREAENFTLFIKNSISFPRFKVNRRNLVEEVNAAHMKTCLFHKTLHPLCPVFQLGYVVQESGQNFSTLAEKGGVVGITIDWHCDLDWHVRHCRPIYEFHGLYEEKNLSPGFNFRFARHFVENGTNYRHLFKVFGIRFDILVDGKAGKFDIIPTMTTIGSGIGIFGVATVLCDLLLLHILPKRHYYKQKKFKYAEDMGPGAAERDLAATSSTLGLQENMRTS
Procedure, shortened: (§1)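 1321N1 astrocytoma cells stably expressing human P2X1, P2X2, P2X3 or P2X4 receptor. Calcium influx was induced by ATP at the EC80 for each subtype. Results are given as IC50 (μM) or % inhibition at the indicated concentration.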

P2X purinoceptor 4 = biological target: T2, P2X purinoceptor 4 (Homo sapiens, UniProt Q99571); test: Antagonist activity at human P2X4R transfected in human 1321N1 cells assessed as inhibition of ATP-induced calcium influx; type: cell-based; procedure, shortened: as §1
T2 sequence (Q99571 whole entry): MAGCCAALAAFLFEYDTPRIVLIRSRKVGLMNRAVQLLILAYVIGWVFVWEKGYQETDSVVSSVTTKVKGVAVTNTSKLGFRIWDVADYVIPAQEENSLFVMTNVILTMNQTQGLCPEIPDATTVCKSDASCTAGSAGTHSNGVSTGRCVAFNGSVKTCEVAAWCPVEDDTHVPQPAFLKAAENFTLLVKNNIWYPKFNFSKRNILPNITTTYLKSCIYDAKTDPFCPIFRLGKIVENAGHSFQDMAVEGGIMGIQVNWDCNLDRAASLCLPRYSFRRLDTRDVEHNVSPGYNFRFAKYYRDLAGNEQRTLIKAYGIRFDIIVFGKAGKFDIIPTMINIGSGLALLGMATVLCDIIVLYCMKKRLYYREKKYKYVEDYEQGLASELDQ

[1] = biological target: T3, P2X purinoceptor 2 (Homo sapiens) (UniProt Q9UBL9); test: Antagonist activity at human P2X2R transfected in human 1321N1 cells assessed as inhibition of ATP-induced calcium influx relative to control; type: cell-based; details: concentration not given here; procedure, shortened: as §1
T3 sequence (whole entry): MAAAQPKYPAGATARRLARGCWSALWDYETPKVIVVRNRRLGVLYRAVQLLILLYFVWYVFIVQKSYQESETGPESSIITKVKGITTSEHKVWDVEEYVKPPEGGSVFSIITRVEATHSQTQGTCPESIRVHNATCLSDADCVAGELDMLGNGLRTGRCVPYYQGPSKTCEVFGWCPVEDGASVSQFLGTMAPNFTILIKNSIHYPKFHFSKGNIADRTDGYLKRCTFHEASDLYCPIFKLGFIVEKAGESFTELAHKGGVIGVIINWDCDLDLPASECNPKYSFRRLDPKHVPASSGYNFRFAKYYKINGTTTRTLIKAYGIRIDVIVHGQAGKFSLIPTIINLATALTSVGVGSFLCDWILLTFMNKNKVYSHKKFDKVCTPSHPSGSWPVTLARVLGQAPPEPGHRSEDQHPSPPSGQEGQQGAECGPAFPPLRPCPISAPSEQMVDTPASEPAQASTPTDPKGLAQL

P2X purinoceptor 2 = biological target: T4, P2X purinoceptor 2 (Homo sapiens, UniProt Q9UBL9); test: Antagonist activity at human P2X2R transfected in human 1321N1 cells assessed as inhibition of ATP-induced calcium influx; type: cell-based; procedure, shortened: as §1
T4 sequence (Q9UBL9 whole entry): T3 sequence (whole entry)

P2X purinoceptor 3 [2] = biological target: T5, P2X purinoceptor 3 (Mus musculus, UniProt Q3UR32); test: Antagonist activity at P2X3R in mouse TG sensory neurons assessed as inhibition of P2X3R agonist alpha,beta-meATP-induced current at -65 mV holding potential by whole cell voltage clamp method
T5 sequence (Q3UR32 whole entry): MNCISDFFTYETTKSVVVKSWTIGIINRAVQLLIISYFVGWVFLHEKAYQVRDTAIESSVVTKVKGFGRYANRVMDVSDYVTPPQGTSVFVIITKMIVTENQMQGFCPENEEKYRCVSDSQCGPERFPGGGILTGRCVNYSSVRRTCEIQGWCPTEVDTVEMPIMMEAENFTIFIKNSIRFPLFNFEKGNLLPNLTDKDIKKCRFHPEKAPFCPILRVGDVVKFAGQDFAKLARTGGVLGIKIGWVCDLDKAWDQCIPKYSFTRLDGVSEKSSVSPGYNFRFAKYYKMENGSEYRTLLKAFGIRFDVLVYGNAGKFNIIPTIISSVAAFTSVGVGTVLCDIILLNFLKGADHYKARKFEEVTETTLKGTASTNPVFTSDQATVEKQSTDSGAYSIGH
Procedure, shortened: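 Mouse trigeminal sensory neurons were recorded by whole-cell patch clamp. Test compound (0.001–10 μM) was applied before 10 μM α,β-meATP, and inhibition of the agonist-evoked P2X3 current was measured. IC50 was taken from concentration–inhibition curves. N = 5–6 cells.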

P2X purinoceptor 3 [3] = biological target: T6, P2X purinoceptor 3 (Homo sapiens, UniProt P56373); test: Antagonist activity at human P2X3R transfected in human 1321N1 cells assessed as inhibition of ATP-induced calcium influx; type: cell-based; procedure, shortened: as §1
T6 sequence (P56373 whole entry): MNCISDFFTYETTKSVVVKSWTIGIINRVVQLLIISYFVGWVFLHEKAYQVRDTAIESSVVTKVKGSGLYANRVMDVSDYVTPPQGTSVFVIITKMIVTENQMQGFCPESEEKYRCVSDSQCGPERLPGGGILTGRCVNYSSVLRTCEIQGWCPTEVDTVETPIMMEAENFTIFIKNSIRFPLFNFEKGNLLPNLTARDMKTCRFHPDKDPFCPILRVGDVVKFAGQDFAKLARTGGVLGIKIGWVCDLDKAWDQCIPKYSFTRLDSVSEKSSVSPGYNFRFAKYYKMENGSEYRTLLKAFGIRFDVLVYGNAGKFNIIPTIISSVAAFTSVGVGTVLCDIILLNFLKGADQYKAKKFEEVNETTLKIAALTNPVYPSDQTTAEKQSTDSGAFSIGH

Row | SMILES | IC50 (P2X purinoceptor 1) [µM] | IC50 (P2X purinoceptor 4) [µM] | inhibition [1] [%] | IC50 (P2X purinoceptor 2) [µM] | IC50 (P2X purinoceptor 3 [2]) [µM] | IC50 (P2X purinoceptor 3 [3]) [µM]
1 | Nc1ncnc2c1ncn2[C@@H]1O[C@H](COP(=O)(O)CP(=O)(O)OP(=O)(O)O)[C@H]2OC3(CCCCC3)O[C@H]21 | > 100 | > 100 | 9 | > 100 | 0.127 | 17.5
2 | CC1(C)O[C@@H]2[C@H](O1)[C@@H](COP(=O)(O)OP(=O)(O)OP(=O)(O)O)O[C@H]2n1cnc2c(N)ncnc21 | 41.1 | 48 | 6 | > 100 | 0.024 | 4.11
3 | Nc1ncnc2c1ncn2[C@@H]1O[C@H](COP(=O)(O)OP(=O)(O)OP(=O)(O)O)[C@H]2OCO[C@H]21 | > 100 | > 100 | 36 | > 100 | > 1 | > 100
